CYP2C9 inh: blockers of cytochrome P450 2C9 activity – biochemical, luminescence, ADME assay, primary screen; P11712; CYP2C9 Supersomes, luciferin-H conversion; inhibition, % at 5 µM; 96,000 compounds, 20% hits;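 active means blocking of liver enzyme CYP2C9 beyond about 50% at 5 µM, limit read from the data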
HIV Rev-RRE inh: HIV-1 Rev-RRE binding inhibitors, primary screen, biochemical, FRET, protein-RNA interaction | P05866 | Rev peptide-RRE RNA binding | inhibition, % at 8 µM | 97,000 compounds, 0.79% hits | AID 704, 2007;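 active means inhibition above the screen-wide mean plus 3 SD, cut at about 35% in these data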;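 further: 0% = median DMSO wells and 100% = median Neomycin B control wells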
Target sequence (P05866 whole entry, looked up): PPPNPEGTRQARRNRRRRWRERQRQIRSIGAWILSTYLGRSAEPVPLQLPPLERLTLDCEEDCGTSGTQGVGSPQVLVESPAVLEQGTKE
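Test system – labelled RRE RNA duplex and labelled Rev peptide · Reagent – labelled Rev peptide · Doses – one concentration, 8 µM nominal · Incubation – 5 + 15 min at 25 °C · Signal – FRET fluorescence readout · Read-out basis – % inhibition of FRET ratio versus controls · Control set – DMSO wells as 0% and neomycin B wells as 100% inhibition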
Cav3 T inh: Cav3.2 calcium influx blockers – cell-based, Fluo-4 calcium fluorescence, FDSS, MLSMR library, primary screen; AID 449739, 2010; 100,000 compounds, 4% hits; Cav3.2-expressing cells; active compounds read low; B-score at 10 µM;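 active means single-dose well whose peak fluorescence ratio is a statistical outlier from its plate by either plate-standardised score or position-corrected B-score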
CYP2C19 activ: human CYP2C19 activators, primary screen, biochemical, luminescence | Cytochrome P450 2C19 (Homo sapiens), P33261 | recombinant CYP2C19, luciferin-H EGE luminescence; active compounds read high; 0 = fully inhibited enzyme, 1 = untreated enzyme | activation factor at 5 µM | 96,000 tested, under 10 active | AID 1025, 2008;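 active means activation factor of at least 2 at 5 µM in the primary screen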;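 further: 0 = wells with 2.5 mM tranylcypromine and 1 = vehicle-only wells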
CYP2C9 act: human CYP2C9 activators, primary screen, biochemical, luminescence; activation factor at 5 µM; recombinant CYP2C9, luciferin-H conversion; active compounds read high; factor 1 = untreated enzyme, 0 = blocked; 96,000 compounds, 1.4% hits; Cytochrome P450 2C9 (Homo sapiens), P11712;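 active means activation factor of 2 or more for CYP2C9 at a 5 µM dose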;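 further: 0 = sulfaphenazole-blocked wells and 1 = vehicle-only wells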
CYP2C19 inhib: blockers of cytochrome P450 2C19 activity – biochemical, luminescence, ADME assay, primary screen | P33261 | CYP2C19 Supersomes, luciferin-H EGE luminescence, 30 min | inhibition, % at 5 µM | 96,000 compounds, 21% hits;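 active means CYP2C19 inhibition above a set limit at 5 µM in the primary screen, cut at about 50% in these data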;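 further: plate controls were negative control wells for no effect and 2.5 mM tranylcypromine positive control for full effect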
Numbers without * were called inactive; x = no result given. Hits are enriched below; roughly 27% of the tested compounds scored in any of these assays.

SMILES | CYP2C9 inh | HIV Rev-RRE inh | Cav3 T inh | CYP2C19 activ | CYP2C9 act | CYP2C19 inhib
O=S(=O)(c1ccc(OCC(O)CN2CCc3ccccc3C2)cc1)N1CCOCC1 (stereo unspecified) | 9.2 | -0.9 | 0.443 | 1 | 0.9 | -3.1
CN(c1cccc(NC(=O)CCSc2ccccc2)c1)S(C)(=O)=O | 68.1* | 3.1 | 0.0174 | 0.2 | 0.3 | 78.2*
Cc1csc(SCCN2C(=O)c3ccccc3C2=O)n1 | 71.3* | 8.7 | -0.593 | 0.2 | 0.3 | 81.8*
C=C(C)Cn1c(SCC#N)nc2ccccc2c1=O | 44.7 | 4.8 | x | 0.5 | 0.6 | 47.0
CC(C)C(=O)Nc1ccc(Cc2ccc(NC(=O)C(C)C)c(O)c2)cc1O | 93.2* | -0.2 | 0.122 | 0.4 | 0.1 | 64.4*
Cc1nn(Cc2c(Cl)cccc2Cl)c(C)c1NC(=O)c1sc2ccccc2c1Cl | 28.2 | -0.8 | 0.132 | 0.7 | 0.7 | 34.8
CCOC(=O)N1CCC(Nc2cc(C)nc3c(-c4ccccc4OC)c(C)nn23)CC1 | 79.1* | x | x | 0.2 | 0.2 | 84.1*
O=C(C1CCC(N2C(=O)C3CC=CCC3C2=O)CC1)N1CCCCC1 (stereo unspecified) | 45.8 | -0.8 | x | 0.7 | 0.5 | 31.5
COCCCn1c(SCC(=O)Nc2ccc(C(=O)OC)cc2)nc2ccccc2c1=O | 88.3* | 5.3 | -0.947 | 0.2 | 0.1 | 78.1*
Cc1ccc(C(=O)NCCn2cc(SCC(=O)N3CCOCC3)c3ccccc32)cc1 | 21.7 | 4.4 | 0.951 | 0.7 | 0.8 | 28.3
CN(C)CCCN1C(=O)C(=O)/C(=C(/O)c2ccc3c(c2)OCO3)C1c1cccnc1 (stereo unspecified) | x | 5.4 | x | x | x | x
COc1ccc(CCNC(=O)c2cnccn2)cc1 | 6.9 | x | 0.392 | 0.5 | 0.9 | 53.3*
Cc1ccc(S(=O)(=O)N2CCN(C(=O)c3ccc(OCc4c(C)noc4C)cc3)CC2)cc1 | 28.6 | 4.1 | 0.76 | 1 | 0.7 | 3.0
C=CCn1c(COc2ccc3c(c2)CCCC3)nnc1SCC(=O)Nc1cccc(SC)c1 | 50.6* | 3.7 | -4.37* | 0.7 | 0.5 | 29.4
N#Cc1cc2ccccc2nc1SCc1cccnc1 | 39.7 | x | -1.16 | 0.5 | 0.6 | 52.4*
COc1ccc(NC(=O)CN(C)S(=O)(=O)c2ccc(Cl)cc2)cc1Cl | 6.0 | 2.1 | -0.08 | 0.9 | 0.9 | 6.0
CCC(C)NC(=O)CSc1nnc(-c2cc(-c3cccs3)nc3ccccc23)o1 (stereo unspecified) | 97.6* | 14.8 | -0.0524 | 0.2 | 0 | 75.1*
O=C(NCCC1=CCCCC1)C1CCN(S(=O)(=O)N2CCOCC2)CC1 | -7.5 | -1.9 | 0.0553 | 1.1 | 1.1 | -6.5
COCCOC(=O)C1=C(C)N(Cc2ccccc2)C(=O)NC1c1cccc(OC)c1OC (stereo unspecified) | 90.4* | 7.3 | -0.452 | 0 | 0.1 | 99.3*
COc1ccc(CNc2nc3nc(-c4ccccc4)cc(=O)n3[nH]2)cc1OC | -2.4 | 0.3 | -0.214 | 1.1 | 1 | -10.4
CCN1CCN(S(=O)(=O)c2cc(OC)ccc2OC)CC1 | -17.6 | 6.7 | 0.637 | 0.9 | 1.2 | 12.6
CC(C)C(c1nnnn1C(C)(C)C)N1CCN(c2cccc(Cl)c2)CC1 (stereo unspecified) | 97.6* | 5.9 | -3.19 | 0.3 | 0 | 69.5*
CC(=O)Nc1ccc(NC(=O)CN(c2cccc(C)c2)S(C)(=O)=O)cc1 | 19.2 | 12.1 | 0.314 | 0.5 | 0.8 | 52.2*
O=S(=O)(c1ccccc1)N1CCN(S(=O)(=O)c2ccccc2)C1 | 66.9* | -2.4 | 0.744 | 0.1 | 0.3 | 93.9*
CC12C(=O)N(c3nccs3)C(=O)C1C1C=CC2C1 (stereo unspecified) | 2.6 | 9.3 | -1.7 | 0.4 | 1 | 64.9*
CCCCNC(=O)c1ccccc1C(=O)NCCCC | 6.5 | 7.1 | 0.332 | 0.9 | 0.9 | 11.4
O=c1c2ccccc2ncn1Cc1ccco1 | 16.4 | 8.9 | 0.617 | 0.9 | 0.8 | 11.6

Screening data as filed in PubChem BioAssay.
